Assay [1] has as its target Smoothened (Mus musculus) (UniProt P56726). Put plainly: Antagonist activity at smoothened expressed in mouse Shh Light2 cells assessed as inhibition of purmorphamine- induced Gli-dependent luciferase gene expression.
For assay [2], the target named is Smoothened homolog (Homo sapiens, UniProt Q99835). Put plainly: Displacement of BODIPY-cyclopamine from human Smo expressed in HEK293 cells in presence of 2% fetal calf serum. The method in brief: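 Competition binding: displacement of fluorescently labeled bodipy-cyclopamine from recombinant human Smo expressed in HEK-293 cells. Run in 2% fetal calf serum and, separately, in 20% normal human serum. IC50 values are means of at least five experiments.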
Chain of Smoothened homolog (Q99835 whole entry): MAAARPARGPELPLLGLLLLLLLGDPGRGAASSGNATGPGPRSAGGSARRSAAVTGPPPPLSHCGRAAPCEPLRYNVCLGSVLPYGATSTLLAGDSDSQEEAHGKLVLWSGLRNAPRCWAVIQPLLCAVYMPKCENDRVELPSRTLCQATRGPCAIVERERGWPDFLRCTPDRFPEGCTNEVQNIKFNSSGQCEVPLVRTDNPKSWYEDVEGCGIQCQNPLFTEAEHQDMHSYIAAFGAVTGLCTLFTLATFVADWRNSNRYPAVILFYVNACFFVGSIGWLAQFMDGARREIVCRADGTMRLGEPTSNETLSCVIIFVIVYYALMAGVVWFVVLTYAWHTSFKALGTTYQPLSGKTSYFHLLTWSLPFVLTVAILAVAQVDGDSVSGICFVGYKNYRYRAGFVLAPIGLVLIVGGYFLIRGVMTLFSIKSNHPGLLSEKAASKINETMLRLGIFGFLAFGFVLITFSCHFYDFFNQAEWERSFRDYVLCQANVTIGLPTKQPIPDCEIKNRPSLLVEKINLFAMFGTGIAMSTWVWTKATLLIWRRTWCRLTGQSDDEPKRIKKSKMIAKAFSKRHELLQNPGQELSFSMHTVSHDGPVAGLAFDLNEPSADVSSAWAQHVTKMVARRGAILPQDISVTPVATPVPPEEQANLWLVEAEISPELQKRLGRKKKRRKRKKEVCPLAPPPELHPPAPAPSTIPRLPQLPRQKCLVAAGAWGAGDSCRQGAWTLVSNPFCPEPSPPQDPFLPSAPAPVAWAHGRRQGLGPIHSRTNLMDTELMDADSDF

What is called IC50 is the midpoint of a concentration-inhibition curve.

Where “and” joins values, the source holds several entries; their conditions need not be identical. Equal values may be shown once.

Chain of Smoothened (Mus musculus) (P56726 whole entry, looked up): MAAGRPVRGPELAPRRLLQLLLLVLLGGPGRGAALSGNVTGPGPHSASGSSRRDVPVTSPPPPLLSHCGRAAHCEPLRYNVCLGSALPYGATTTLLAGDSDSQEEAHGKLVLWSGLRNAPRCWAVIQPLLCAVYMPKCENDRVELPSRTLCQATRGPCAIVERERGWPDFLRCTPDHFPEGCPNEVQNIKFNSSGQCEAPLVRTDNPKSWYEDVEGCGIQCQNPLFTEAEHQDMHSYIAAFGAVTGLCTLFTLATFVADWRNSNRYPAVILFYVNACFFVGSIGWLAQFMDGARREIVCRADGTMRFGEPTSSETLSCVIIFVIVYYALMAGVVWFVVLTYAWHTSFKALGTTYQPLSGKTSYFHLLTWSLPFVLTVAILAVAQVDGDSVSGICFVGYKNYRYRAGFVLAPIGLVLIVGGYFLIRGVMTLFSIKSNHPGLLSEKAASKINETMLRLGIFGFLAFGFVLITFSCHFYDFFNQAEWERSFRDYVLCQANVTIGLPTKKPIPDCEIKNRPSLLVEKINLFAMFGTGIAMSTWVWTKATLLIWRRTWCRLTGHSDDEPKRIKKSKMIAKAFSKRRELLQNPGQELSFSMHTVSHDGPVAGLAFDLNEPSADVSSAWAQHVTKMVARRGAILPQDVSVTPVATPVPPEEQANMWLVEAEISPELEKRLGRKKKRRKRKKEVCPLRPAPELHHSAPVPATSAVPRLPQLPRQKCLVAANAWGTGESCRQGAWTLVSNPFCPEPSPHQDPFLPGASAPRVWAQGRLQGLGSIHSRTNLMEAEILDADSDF

Turning to `O=C(Nc1cccnc1-c1ccccc1)N1CCn2c(c(O)n([C@H]3C[C@@H]3c3ccccc3)c2=O)C1`, the IC50 in assay [1] is 28 nM.

Take `O=C(Nc1cccnc1-c1ccsc1)N1CCn2c(c(O)n([C@H]3C[C@@H]3c3ccccc3)c2=O)C1`: in assay [1], the IC50 turned out to be 89 nM.

As for `O=C(Nc1cccc(Cl)c1Cl)N1CCn2c(c(O)n([C@H]3C[C@@H]3c3ccccc3)c2=O)C1`, in assay [1], the IC50 was 270 nM and 430 nM.

As for `O=C(Nc1ccccc1-c1ccccc1)N1CCn2c(c(O)n([C@H]3C[C@@H]3c3ccccc3)c2=O)C1`, the IC50 in assay [1] is 100 nM and 42 nM and 140 nM; in assay [2], 48 nM and 21 nM.

In the case of `CS(=O)(=O)c1cc(Cl)c(NC(=O)N2CCn3c(c(O)n([C@H]4C[C@@H]4c4ccccc4)c3=O)C2)c(Cl)c1`, in assay [1], the IC50 worked out at 41 nM.

For `O=C(Nc1ccnn1-c1cccc(Cl)c1)N1CCn2c(c(O)n([C@H]3C[C@@H]3c3ccccc3)c2=O)C1`, in assay [1], the IC50 was determined as 8 nM.

On to `O=C(Nc1ccnn1-c1cccc(F)c1)N1CCn2c(c(O)n([C@H]3C[C@@H]3c3ccccc3)c2=O)C1`, for which the IC50 in assay [1] was 6 nM.

Consider `C[C@]12CN(C(=O)Nc3ccccc3-c3ccccc3)CCN1C(=O)N([C@H]1C[C@@H]1c1ccccc1)C2=O`, for which, in assay [1], the IC50 stood at 1400 nM.

With `C[C@@]12CN(C(=O)Nc3ccccc3-c3ccccc3)CCN1C(=O)N([C@H]1C[C@@H]1c1ccccc1)C2=O`, the IC50 in assay [1] was determined as 23 nM.

On to `C[C@@]12CN(C(=O)Nc3ccnn3-c3ccccc3)CCN1C(=O)N([C@H]1C[C@@H]1c1ccccc1)C2=O`, for which the IC50 in assay [1] turned out to be 17 nM.

For `O=C(Nc1cccc(Cl)c1Cl)N1CCn2c(c(O)n([C@@H]3C[C@H]3c3ccccc3)c2=O)C1`, the IC50 in assay [1] is 880 nM and 1400 nM.

The record behind these values is BindingDB's records for doi:10.1016/j.bmcl.2011.06.023 (Merck Research Laboratories, 2011).
